Test results published in ChEMBL document CHEMBL2062506, “Synthesis, characterization and structure optimization of a series of thiazolidinone derivatives as Entamoeba histolytica inhibitors” (Eur J Med Chem, 2012).

Tests used:
[1] = Octanol-water partition coefficient, log P of the compound; assay type: physicochemical
Entamoeba histolytica = assay: Antiamoebic activity against Entamoeba histolytica HM-1:IMSS after 72 hrs by microdilution method
HepG2 = assay: Cytotoxicity against human HepG2 cells after 48 hrs by MTT assay; assay type: cell-based; settings: for IC50: Homo sapiens, HepG2, 48 h; for inhibition (INH): human, hepg2, 48 h
Method in brief: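 HepG2 cells grown in DMEM with 10% heat-inactivated FBS and antibiotics at 37 °C, 5% CO2. Cells seeded at 1.2 × 10^4/well and grown 48 h, then exposed 48 h to 3.13–100 µM compound (DMSO stock diluted in medium). MTT (5 mg/mL) added for 4 h, formazan dissolved in DMSO, A570 read against 655 nm reference. Viability expressed relative to untreated cells; triplicate, repeated thrice.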

| SMILES | logP [1] | IC50 (Entamoeba histolytica) [µM] | IC50 (HepG2) [µM] | inhibition (INH) (HepG2) |
| --- | --- | --- | --- | --- |
| CC(C)CN1C(=O)/C(=C/c2ccc(O)cc2)S/C1=N\c1ccccc1 | 5.08 | 2.45 |  |  |
| COc1ccc(/C=C2\S/C(=N\c3ccccc3)N(CC(C)C)C2=O)cc1OC | 5.06 | 0.44 | > 100 | Dose-dependent effect |
| COc1ccc(/C=C2\S/C(=N\c3ccccc3)N(CC(C)C)C2=O)cc1 | 5.22 | 2.72 |  |  |
| Cc1ccc(/C=C2\S/C(=N\c3ccccc3)N(CC(C)C)C2=O)cc1 | 5.89 | 3.21 |  |  |
| CC(C)CN1C(=O)/C(=C/c2ccccc2O)S/C1=N\c1ccccc1 | 5.08 | 2.04 |  |  |
| CC(C)CN1C(=O)/C(=C/c2ccc3c(c2)OCO3)S/C1=N\c1ccccc1 | 5 | 16.7 |  |  |
| CC(C)CN1C(=O)/C(=C/c2ccccn2)S/C1=N\c1ccccc1 | 4.4 | 0.6 | > 100 | Dose-dependent effect |
| Cc1ccsc1/C=C1\S/C(=N\c2ccccc2)N(CC(C)C)C1=O | 5.81 | 0.11 | 89.2 | Dose-dependent effect |
| COc1cc(/C=C2\S/C(=N\c3ccccc3)N(CC(C)C)C2=O)ccc1O | 4.92 | 0.64 | 89.5 | Dose-dependent effect |
| CC(C)CN1C(=O)/C(=C/c2cccc(Cl)c2)S/C1=N\c1ccccc1 | 5.98 | 0.66 | 88.1 | Dose-dependent effect |
| COc1ccc(OC)c(/C=C2\S/C(=N\c3ccccc3)N(CC(C)C)C2=O)c1 | 5.06 | 1.95 |  |  |
| CCc1ccc(/C=C2\S/C(=N\c3ccccc3)N(CC(C)C)C2=O)cc1 | 6.34 | 0.96 | 84.7 | Dose-dependent effect |
| CC(C)CN1C(=O)/C(=C/c2ccc(Cl)cc2)S/C1=N\c1ccccc1 | 5.98 | 1.92 |  |  |
| CC(C)CN1C(=O)/C(=C/c2ccccc2C(F)(F)F)S/C1=N\c1ccccc1 | 6.26 | 3.71 |  |  |
| CC(C)CN1C(=O)/C(=C/c2ccc(N(C)C)cc2)S/C1=N\c1ccccc1 | 5.49 | 0.172 | > 100 | Dose-dependent effect |
| CC(C)CN1C(=O)/C(=C/c2ccc([N+](=O)[O-])cc2)S/C1=N\c1ccccc1 | 5.32 | 0.138 | > 100 | Dose-dependent effect |
| Cc1ncc([N+](=O)[O-])n1CCO [METRONIDAZOLE] |  | 1.64 | > 100 | Dose-dependent effect |
